Screening results deposited in PubChem by Sanford-Burnham Center for Chemical Genomics.
A selection: hits, their analogues and other compounds. The true share with any hit is near 1.6%.
C8 TRAIL sens: caspase-8 TRAIL sensitization; NB7+C8 cells + TRAIL, ATPlite viability luminescence; inhibition (viability loss, TRAIL sensitization), % at 10 µM; 1% of 360,000 active;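 active means compounds causing at least 50% loss of cell viability in the single-dose screen, relative to plate controls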
FLuc stim CS: firefly luciferase counter-screen for stimulation assays; P08659; ATPlite luciferase biochemical, luminescence, 10 min; 0 = ATP-free wells, 1 = DMSO control; activation factor at 10 µM; 200,000 tested, under 10 active;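 active means luciferase activation factor, scaled between plate controls, of at least 2 with compound at 10 µM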
Target sequence (P08659 whole entry, looked up): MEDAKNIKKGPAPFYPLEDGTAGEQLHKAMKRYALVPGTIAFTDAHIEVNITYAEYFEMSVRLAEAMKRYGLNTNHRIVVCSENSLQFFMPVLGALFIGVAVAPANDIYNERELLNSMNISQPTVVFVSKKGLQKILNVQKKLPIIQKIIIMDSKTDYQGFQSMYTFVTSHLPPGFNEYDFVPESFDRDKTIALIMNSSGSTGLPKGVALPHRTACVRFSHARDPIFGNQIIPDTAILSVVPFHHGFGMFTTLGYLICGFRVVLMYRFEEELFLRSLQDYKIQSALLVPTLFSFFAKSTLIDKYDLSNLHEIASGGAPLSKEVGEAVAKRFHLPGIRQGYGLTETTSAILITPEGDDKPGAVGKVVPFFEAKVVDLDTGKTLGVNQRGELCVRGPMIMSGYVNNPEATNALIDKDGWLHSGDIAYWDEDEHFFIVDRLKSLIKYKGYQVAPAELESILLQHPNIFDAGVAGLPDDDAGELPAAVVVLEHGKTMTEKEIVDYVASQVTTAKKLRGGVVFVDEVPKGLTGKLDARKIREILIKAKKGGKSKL
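test system = cell-free luciferase reagent | medium = PBS as buffer for the ATP substrate | dosing = test compounds dosed from 2 mM stocks in 100% DMSO | incubation = 10 min at ambient temperature | detection = luminescence measurement of luciferase light output | benchmarks = low control with PBS replacing ATP, high control enzyme plus ATP without compound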
PPC-1+TRAIL kill: compounds killing PPC-1 cancer cells with TRAIL present (potentiator screen, no TRAIL-free arm). PPC-1 cells + TRAIL, ATPLite viability luminescence. cell killing (% activity), % at 4 µM or 5 µM. 0.41% of 220,000 active;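 active means cell killing above 50% in the first pass at 4 µM, then a duplicate retest at 5 µM averaging 50% or more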;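 further: plate controls were cells with TRAIL plus DMSO for no effect and medium-only wells lacking cells for full effect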
FLuc inh counter: counter-screen for luciferase assay inhibitors: firefly luciferase inhibition | ATPLite firefly luciferase biochemical luminescence, 10 min | P08659 | inhibition, % at 10 µM | 1.5% of 200,000 active | AID 1006;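 active means inhibition above about 50% when tested at 10 µM, limit read from the data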
Numbers without * were called inactive; nt = no result given.

SMILES	C8 TRAIL sens	FLuc stim CS	PPC-1+TRAIL kill	FLuc inh counter
COc1cccc2c1C(CO)N1C(C#N)C3CC(C(=O)O)C(C1C2)N3C (configuration not stated)	59*	nt	43	nt
COc1ccc(COC(=O)C2CC(=O)N(Cc3ccccc3)C2)cc1 (configuration not stated)	-10	nt	nt	nt
CCCCCc1cc(=O)oc2c(C(CCN(CC)CC)c3cc(OC)c(OC)c(OC)c3)c(OC)cc(OC)c12 (configuration not stated)	75*	nt	13	nt
COC(=O)c1cc(NC(=S)Nc2cc(Cl)cc(Cl)c2)cc(C(=O)OC)c1	6	1	-12	-1
Nc1c(N(CCC2=CCCCC2)C(=O)COc2ccc(F)cc2Cl)c(=O)[nH]c(=O)n1Cc1ccccc1	88*	nt	nt	nt
O=C(Nc1ccc(N2CCN(C(=O)c3ccco3)CC2)c(Cl)c1)c1cc2ccccc2o1	61*	1	21	3
Cc1ccc(C(=O)Nc2sc3c(c2C(=O)O)CCCC3)o1	31	nt	nt	nt
CCOC(=O)c1c(NC(=O)COC(=O)c2ccccn2)sc(C(=O)N(C)C)c1C	-13	nt	nt	nt
Cc1nc2ccccc2cc1C(=O)N/N=C/c1ccco1	-6	1	1	-2
N#C/C(=C\c1ccco1)c1nc2ccccc2s1	46	0.3	38	68*
Cc1nnc(SCC(=O)N2CC(C)OC(C)C2)n1-c1ccccc1 (configuration not stated)	28	nt	nt	nt
CN(C)c1ccc(CNc2ccccn2)cc1	5	nt	nt	nt
Cc1ccc(CN=C2Nc3ccccc3CS2)cc1	49	0.2	34	81*
Cc1cc(C(=O)Nc2cccc(-c3ccc(N4CCOCC4)nn3)c2)ccc1[N+](=O)[O-]	51*	nt	nt	nt
CCc1ccc(/C=C2\SC(=S)N(CCCC(=O)Nc3ccccn3)C2=O)cc1	63*	1	7	1
Nc1ccc2nc(C3CCCCC3)[nH]c2c1	9	1	8	4
CCCC[C@@H]1C[C@H]1[C@@H](NC(=O)c1ccccc1)c1ccccc1C(F)(F)F	3	1	12	-4
Cc1sc2ncnc(N=Nc3c(O)[nH]c4ccccc34)c2c1C	44	0.5	28	50*
Oc1ccccc1/C=N/Nc1nccnc1Cl	17	0.7	27	27
N/C(=N\OC(=O)c1ccc([N+](=O)[O-])cc1Cl)c1ccccn1	88*	nt	nt	nt
N/C(=N\OC(=O)c1cccc(F)c1)c1ccccc1	74*	0.1	20	91*
Cc1cc(C(=O)Cn2nc(C(=O)O)c3ccccc3c2=O)c(C)n1-c1ccc(F)cc1	33	0.2	57*	76*
Cc1ccc(C(=O)Nc2cccc(-c3ccc(N4CCOCC4)nn3)c2)cc1	44	nt	nt	nt
CCS(=O)(=O)Nc1ccc(-c2nc3cccnc3s2)cc1	-15	0.3	27	67*
COc1ccc(C(=O)O/N=C(\N)Cc2ccc(Cl)cc2)cc1OC	94*	1.1	6	-5
SMILES	C8 TRAIL sens	FLuc stim CS	PPC-1+TRAIL kill	FLuc inh counter
O=C(Nc1ccc2[nH]ncc2c1)c1ccccc1	37	nt	nt	nt
CCN(c1ccccc1)S(=O)(=O)c1ccc(NC(=O)c2nc(S(C)(=O)=O)ncc2Cl)cc1	91*	nt	nt	nt
O=C(NCCc1ccccc1)c1ccc2c(c1)OCCO2	83*	nt	nt	nt
COc1cccc(N2CCN(C(=O)c3ccc(CSc4nc5ccncc5[nH]4)cc3)CC2)c1	11	0.9	0	6
COc1ccccc1C(=O)COC(=O)c1cc(=O)[nH]c2ccccc12	4	nt	nt	nt
CC(C)c1ccc(NC(=O)Nc2nc(C(N)CCc3ccccc3)cs2)cc1 (configuration not stated)	95*	nt	nt	nt
Cc1nnc(N2CCOCC2)c2nn(-c3ccccc3)c(C)c12	-11	1	8	-4
Cc1ccc(C(=O)N2CCN(c3cccc(C)c3C)CC2)o1	14	nt	nt	nt
N#C/C(=C\c1cc(Cl)cc(Cl)c1O)C(=O)NC1CCCCC1	54*	1.1	10	-10
Cc1cc(NC(=O)c2cc(-c3ccccc3)on2)no1	0	1	14	-4
CC(C)C[C@H](NC(=O)c1nc[nH]c1C(=O)N[C@@H](CC(C)C)C(=O)OC(C)(C)C)C(=O)OC(C)(C)C	55*	nt	6	nt
O=C(N/N=C/c1ccc(F)cc1)c1cc(-c2ccco2)nc2ccccc12	50*	0.5	6	48
O=C(NCCc1cnc[nH]1)Nc1cccc(C(F)(F)F)c1	-20	nt	nt	nt
